Assay results from different studies.
Each line is one published result; the experiments were not run side by side.
Organism: Escherichia coli
Observed: microbial growth

C[C@H]1COCCN1c1nc(NCc2cccnc2C(F)(F)F)c2cccnc2n1  MIC (broth dilution; 25922): 128 µg/mL
CN[C@H](CC(C)C)C(=O)N[C@H]1C(=O)N[C@@H](CC(N)=O)C(=O)N[C@H]2C(=O)N[C@H]3C(=O)N[C@H](C(=O)N[C@H](C(=O)O)c4cc(O)cc(O)c4-c4cc3ccc4O)[C@H](O)c3ccc(c(Cl)c3)Oc3cc2cc(c3O[C@@H]2O[C@H](CO)[C@@H](O)[C@H](O)[C@H]2O[C@H]2C[C@](C)(N)[C@H](O)[C@H](C)O2)Oc2ccc(cc2Cl)[C@H]1O  MIC (ATCC10798): > 32 µg/mL
CC1(C)S[C@@H]2[C@H](NC(=O)[C@H](N)c3ccccc3)C(=O)N2[C@H]1C(=O)O  MIC (broth dilution; ATCCBAA2469): > 64 µg/mL
COC(=O)c1cc(-c2cccc(NC(=O)Nc3ccccc3F)c2)on1  MIC (broth dilution; ATCC25922): > 64 µg/mL
CC1CCN(CCCN2/C(=C/c3cc[n+](C)c4ccccc34)Sc3ccccc32)CC1.[I-]  MIC (broth dilution; ATCCBAA2469): 0.5 µg/mL
COC(=O)c1cc(-c2cccc(NC(=O)Nc3ccc(C(F)(F)F)cc3)c2)on1  MIC (broth dilution; ATCC25922): > 64 µg/mL
CCCCCCCCCCCC(=O)OC[C@H]1O[C@@H](n2cc(C)c(=O)[nH]c2=O)C[C@@H]1O  MIC (broth dilution): 2 µg/mL
COc1cccc(OC)c1C(=O)N[C@@H]1C(=O)N2[C@@H]1SC(C)(C)[C@@H]2C(=O)O  MIC (broth dilution; ATCCBAA2469): > 2050 µg/mL
COc1cc(O)c2c(c1)/C=C/C[C@H](O)[C@H](O)C(=O)/C=C/C[C@H](C)OC2=O  MIC: > 500 µg/mL
C[n+]1c(/C=C/c2ccc(O)cc2)cc(/C=C2\Sc3ccccc3N2CCCN2CCOCC2)c2ccccc21.[I-]  MIC (broth dilution; ATCCBAA2469): 8 µg/mL
COC(=O)c1cc(-c2cccc(NC(=O)Nc3cc(OC)ccc3OC)c2)on1  MIC (broth dilution; ATCC25922): > 64 µg/mL
Fc1c(F)c(F)c(-c2c(F)c(F)c(F)c(F)c2F)c(F)c1F  MIC (ATCC25922): > 250 µg/mL
C[C@H](CCC(=O)NCCCNCCCCNCCCN)[C@H]1CC[C@H]2[C@@H]3CC=C4C[C@@H](O)CC[C@]4(C)[C@H]3CC[C@]12C  MIC (broth dilution; MG1655; 20 h): 64 µg/mL
COC(=O)c1cc(-c2cccc(NC(=O)Nc3ccc(F)cc3)c2)on1  MIC (broth dilution; ATCC25922): > 64 µg/mL
Oc1cc(Cl)ccc1Oc1ccc(Cl)cc1Cl  MIC: > 3.2 µg/mL
COC(=O)c1cc(-c2cccc(NC(=S)Nc3cccc(Cl)c3)c2)on1  MIC (broth dilution; ATCC25922): > 64 µg/mL
CO[C@H]1/C=C/O[C@@]2(C)Oc3c(C)c(O)c4c(O)c(c(/C=N/N5CCN(C)CC5)c(O)c4c3C2=O)NC(=O)/C(C)=C\C=C\[C@H](C)[C@H](O)[C@@H](C)[C@@H](O)[C@@H](C)[C@H](OC(C)=O)[C@@H]1C  MIC (broth dilution; ATCCBAA2469): > 64 µg/mL
CCCCCCC#Cc1cncc(-c2nnc(Sc3ccc([N+](=O)[O-])cc3[N+](=O)[O-])n2C)c1  MIC: ≥ 20 µg/mL
CNC(C)C1CCC(N)C(OC2C(N)CC(N)C(OC3OCC(C)(O)C(NC)C3O)C2O)O1 (stereo not shown)  MIC (broth dilution; R477100): 6 µM
